Tb MetRS inh = Trypanosoma brucei MetRS inhibition; purified T. brucei MetRS, ATP depletion, Kinase-Glo luminescence; inhibition, % at 11.9 µM; 360,000 tested, 0.4% active; AID 624268;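 active means inhibition above a per-plate cutoff of the control wells' mean inhibition plus 3 SD, cut at about 5.5% in these data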
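System: purified T. brucei MetRS enzyme / Detection: Kinase-Glo luciferase luminescence reporting remaining unconsumed ATP / Medium: HEPES buffer with MgCl2, KCl, DTT, spermine, BSA, pyrophosphatase / Replication: singlicate, one well per compound / Evaluation: percent inhibition relative to median high and low control wells / Schedule: 2 h aminoacylation at 25 °C after 15 min preincubation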
GRIN3A LBD mod = modulators (binders) of human NR3A ligand-binding domain; NR3A LBD differential scanning fluorimetry, Tm shift; 0% = protein alone, 100% = glycine-bound protein; Tm shift relative to glycine control, % at 25 µM; 340,000 tested, 2.5% active;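 active means melting temperature shift of at least 10% of the positive control shift, at one fixed dose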
EBV gp42 block = EBV gp42 inhibition | 220,000 tested, 0.42% active | AID 1085 | Fluorescence polarization binding assay, mP read-out | inhibition, % (tested at 21.74 µM) | Q1HVG2; in the data active means inhibition above about 50%
Target sequence (Q1HVG2 whole entry, looked up): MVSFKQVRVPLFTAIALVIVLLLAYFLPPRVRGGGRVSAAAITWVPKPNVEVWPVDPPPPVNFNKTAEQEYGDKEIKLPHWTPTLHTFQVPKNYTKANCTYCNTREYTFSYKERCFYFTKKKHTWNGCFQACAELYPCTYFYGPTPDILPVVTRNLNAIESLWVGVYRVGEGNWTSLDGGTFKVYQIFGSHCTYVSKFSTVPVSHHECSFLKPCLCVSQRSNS
WT yeast gro inh = growth inhibition of WT yeast, mitochondrial fusion screen | mitochondrial fusion phenotypic screen, WT strain | inhibition, % at 10 µM | 190,000 tested, 2.1% active; in the data active means inhibition above about 58%; tested in S. cerevisiae
CHOP inh = inhibitors of CHOP induction in ER stress response; AID 2732; 220,000 tested, 3.8% active; inhibition, % at 10 µM; CHO-K1 CHOP-promoter luciferase, tunicamycin-induced, 15-18 h;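 active means compounds that reduced the stress-induced luciferase reporter signal by more than about 70% of percent inhibition, limit read from the data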
MPTP inh = blocks calcium-induced mitochondrial swelling. isolated mouse mitochondria, Ca2+ swelling absorbance, 30 min. inhibition, % at 10 µM. 360,000 tested, 1.4% active. AID 602449;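 active means inhibition of 50% or more, scaled per plate between neutral and stimulator controls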
Hits are given with their value; - = inactive; . = no result shown; + = active, no number. In the library only some 6.4% were active in any assay of this set; here they are far more common.

SMILES	Tb MetRS inh	GRIN3A LBD mod	EBV gp42 block	WT yeast gro inh	CHOP inh	MPTP inh
COc1ccc(Cl)cc1N(C)C(=O)CCc1nc(-c2ccc(C)cc2)no1	-	-	-	-	-	-
OCCNc1nc(Nc2ccc(O)cc2)nc2ccccc12	-	-	-	.	-	-
Cc1cc(Br)ccc1NC(=O)CN(C)C(=O)c1ccc(-n2cncn2)c([N+](=O)[O-])c1	-	-	.	.	.	-
O=C(NC(=S)Nc1ccc(S(=O)(=O)N2CCCCC2)cc1)c1cccs1	-	-	-	-	-	-
CCCCc1c(-c2ccccc2OC)ncn1Cc1ccc(Cl)cc1	-	.	.	.	.	-
OCCNc1nc(SCc2ccccc2)nc2sc3c(c12)CCC3	-	-	-	77.9	-	-
O=C(NCC12CC3CC(CC(C3)C1)C2)c1cc2n(n1)C(C(F)(F)F)CC(c1ccco1)N2 (stereo not drawn)	-	-	-	-	102	-
COc1cc(NC(=O)CN2C(=O)C(=O)N(C3CCCC3)C2=O)cc(OC)c1	-	-	.	.	.	-
C[C@H](CO)N1C[C@H](C)[C@@H](CN(C)S(=O)(=O)c2ccc(F)cc2)Oc2c(NC(=O)Nc3ccc(C(F)(F)F)cc3)cccc2C1=O	-	20	.	.	.	-
Clc1ccc(SCc2cn3ccccc3n2)cc1	-	-	-	-	-	-
O=C(Nc1cccc(C(F)(F)F)c1)Nc1ccon1	-	-	.	.	.	-
Cc1csc(NC(=O)c2cccn2C)n1	-	.	-	85	-	-
Cc1cc(C)c(NC(=S)NCCCSC2CCCCC2)c(C)c1	-	-	-	75	-	-
O=[N+]([O-])c1nn(-c2ccc3c(c2)OCCO3)n(O)c1=NC1CCCCCC1	-	-	-	-	77	-
Cc1nc2ccc(NS(=O)(=O)c3c(C)c(C)cc(C)c3C)cc2s1	-	-	-	-	-	-
O=C(O)Cn1c(CC(=O)N2CCCC2)nc2ccccc21	-	-	-	63.4	-	-
COc1ccc2nc(N/C(N)=N/C(=S)Nc3c(C)cccc3C)nc(C)c2c1	-	24	-	-	-	-
O=C(Nc1nonc1NC(=O)c1cccs1)c1cccs1	-	-	-	-	-	-
Cc1ccc(NC(=O)CCOc2ccccc2C)cc1F	-	-	-	-	71	-
O=C1NC(=S)S/C1=C/c1ccc(N2CCOCC2)o1	-	-	-	-	-	-
CCCc1cc(-c2n[nH]c(=S)n2CC(C)C)cs1	-	-	-	62.4	-	-
CN1C(=O)N(C)C2(c3ccccc3)Nn3c(s/c(=C/c4ccco4)c3=O)=NC12c1ccccc1 (stereo not drawn)	-	-	-	-	-	-
CC(C)c1cc(C(=O)N2CCN(C(c3ccccc3)c3ccccc3)CC2)no1	-	-	-	-	81.6	-
Cc1cccc(N2CCN(C(=O)COc3cccc4c3OC(C)(C)C4)CC2)c1C	-	-	-	-	78.9	-
CC(=O)c1cccc(N(C(=O)CNC(=O)c2ccco2)C(C(=O)NCc2ccco2)c2ccccc2)c1 (stereo not drawn)	-	-	-	-	-	-
SMILES	Tb MetRS inh	GRIN3A LBD mod	EBV gp42 block	WT yeast gro inh	CHOP inh	MPTP inh
CCN(CC)c1nc(Nc2ccc(Cl)cc2)nc(OCC#N)n1	-	-	-	-	93	-
CN1/C(=C\C(=O)c2ccccc2Cl)c2ccccc2CC1(C)C	-	-	-	-	-	-
C/C(=N\NC(=O)c1c(Br)c(C)nn1C)c1ccc(NC(=O)c2ccoc2C)cc1	-	-	-	-	-	-
COc1ccc(/C=C2\CCCC3C2=NC(=S)NC3c2ccc(OC)cc2)cc1 (stereo not drawn)	-	-	-	72	-	-
Fc1cccc(Cn2cc(C(=S)N3CCCCC3)c3ccccc32)c1	-	-	-	75.8	-	-
Cc1ccc(-c2nc(NCCCO)c3ccccc3n2)cc1	-	-	.	.	.	-
CC(C)NC(=S)N/N=C/C1=CCC2CC1C2(C)C (stereo not drawn)	-	-	-	73	72	-
COc1ccccc1N(C(C)=O)c1nc(C)cc(C)c1C#N	-	18.7	-	-	-	-
C/C(=C\C(=O)c1ccc(Br)cc1)Nc1ccc(Cl)cc1	-	-	-	-	-	-
COc1cc(/C=N/NC(=O)c2cccc(C(=O)N/N=C/c3ccc(O)c(OC)c3)n2)ccc1O	-	-	.	.	.	-
CCCCNCC#CCOc1cc(C)ccc1C(C)C	-	-	-	74	-	-
COc1cc(/C(O)=C(\C#N)c2nc3ccccc3[nH]2)cc(OC)c1OC	-	-	.	.	.	-
Cc1cc(N)n(-c2ccccn2)n1	-	12.5	-	.	-	-
Cc1ccnc(NS(=O)(=O)c2ccc(N=CC3=C(O)CC(C)(C)CC3=O)cc2)n1	-	-	-	67	-	-
O=c1cc(N2CCC3(CC2)OCCO3)[nH]c(=O)n1-c1ccc(Cl)cc1	-	-	-	-	-	-
S=C(Nc1cccnc1)N1CCN(c2ccccc2Cl)CC1	-	-	.	.	.	-
COc1ccc(Cl)cc1NC(=O)c1nc2nc(C)cc(C(F)F)n2n1	-	-	-	-	73.6	-
Cn1c(SCc2c(F)cccc2Cl)nc2c(c1=O)SCC2	-	-	-	66	-	-
CC(=O)Nc1ccc(NC(=O)CCOc2ccccc2C)cc1	-	-	.	.	.	-
CCOC(=O)c1ccc(NC(=S)N2CCN(C)CC2)cc1	-	-	.	.	.	-
COc1ccccc1OCC#CCSc1ncccn1	-	-	-	-	-	-
Cn1cccc1Cc1nnc(SCC(=O)Nc2cccc(Cl)c2)n1-c1ccc(F)cc1	-	-	-	-	75	-
N#C/C(=C\c1ccc(OCc2ccc(Cl)cc2)cc1)C(=O)Nc1cccc(C(=O)O)c1	-	-	.	.	.	-
O=C(O)C1C2CC3OC(=O)C1C3C2 (stereo not drawn)	-	-	.	.	.	-
COc1ccc(-c2nc(CN3CCCCC3c3nccn3C)c(C)o2)c(C)c1C (stereo not drawn)	-	-	-	75	-	-
Cc1cc(C(C)(C)C)oc1C(=O)NCCCNC(=O)c1oc(C(C)(C)C)cc1C	-	-	-	-	96	-
CC1CC(C)CN(S(=O)(=O)c2ccc3c(c2)oc(=O)n3CC(=O)N(C)Cc2ccccc2)C1 (stereo not drawn)	-	-	.	.	.	-
CSC1=C(C#N)C(c2ccc(C(C)C)cc2)CC(=O)N1 (stereo not drawn)	-	-	-	-	73	-
CN(CC(=O)Nc1cccc(S(=O)(=O)NC2=NCCC2)c1)Cc1cccc(F)c1	-	-	.	.	.	-
Nc1nc(-c2ccccc2)c(N=Nc2cccnc2)s1	-	-	-	-	-	-
